Laboratory results from ChEMBL document CHEMBL5321284, “Discovery of a First-in-Class Degrader for the Lipid Kinase PIKfyve” (J Med Chem, 2023).
Active and inactive are the calls of the source. The calls are words filed in the database; no cut-off is given here.

Assays:
[1] = molecular target: T1, von Hippel-Lindau disease tumor suppressor/1-phosphatidylinositol 3-phosphate 5-kinase (Homo sapiens) (UniProt Q9Y2I7+P40337); assay: PROTAC activity at VHL/PIKfyve in human VCaP cells assessed as induction of PIKfyve degradation at 0.1 uM incubated for 24 hrs by immunoblot analysis; format: cell-based
T1 sequence (P40337 whole entry partner): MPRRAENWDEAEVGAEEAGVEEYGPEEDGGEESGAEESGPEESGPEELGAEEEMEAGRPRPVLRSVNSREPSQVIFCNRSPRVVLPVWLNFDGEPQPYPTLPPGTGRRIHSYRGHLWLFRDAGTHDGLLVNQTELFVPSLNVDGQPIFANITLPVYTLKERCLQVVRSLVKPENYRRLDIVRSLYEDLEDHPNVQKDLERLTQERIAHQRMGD
T1 sequence (Q9Y2I7 2-2098 limits assumed): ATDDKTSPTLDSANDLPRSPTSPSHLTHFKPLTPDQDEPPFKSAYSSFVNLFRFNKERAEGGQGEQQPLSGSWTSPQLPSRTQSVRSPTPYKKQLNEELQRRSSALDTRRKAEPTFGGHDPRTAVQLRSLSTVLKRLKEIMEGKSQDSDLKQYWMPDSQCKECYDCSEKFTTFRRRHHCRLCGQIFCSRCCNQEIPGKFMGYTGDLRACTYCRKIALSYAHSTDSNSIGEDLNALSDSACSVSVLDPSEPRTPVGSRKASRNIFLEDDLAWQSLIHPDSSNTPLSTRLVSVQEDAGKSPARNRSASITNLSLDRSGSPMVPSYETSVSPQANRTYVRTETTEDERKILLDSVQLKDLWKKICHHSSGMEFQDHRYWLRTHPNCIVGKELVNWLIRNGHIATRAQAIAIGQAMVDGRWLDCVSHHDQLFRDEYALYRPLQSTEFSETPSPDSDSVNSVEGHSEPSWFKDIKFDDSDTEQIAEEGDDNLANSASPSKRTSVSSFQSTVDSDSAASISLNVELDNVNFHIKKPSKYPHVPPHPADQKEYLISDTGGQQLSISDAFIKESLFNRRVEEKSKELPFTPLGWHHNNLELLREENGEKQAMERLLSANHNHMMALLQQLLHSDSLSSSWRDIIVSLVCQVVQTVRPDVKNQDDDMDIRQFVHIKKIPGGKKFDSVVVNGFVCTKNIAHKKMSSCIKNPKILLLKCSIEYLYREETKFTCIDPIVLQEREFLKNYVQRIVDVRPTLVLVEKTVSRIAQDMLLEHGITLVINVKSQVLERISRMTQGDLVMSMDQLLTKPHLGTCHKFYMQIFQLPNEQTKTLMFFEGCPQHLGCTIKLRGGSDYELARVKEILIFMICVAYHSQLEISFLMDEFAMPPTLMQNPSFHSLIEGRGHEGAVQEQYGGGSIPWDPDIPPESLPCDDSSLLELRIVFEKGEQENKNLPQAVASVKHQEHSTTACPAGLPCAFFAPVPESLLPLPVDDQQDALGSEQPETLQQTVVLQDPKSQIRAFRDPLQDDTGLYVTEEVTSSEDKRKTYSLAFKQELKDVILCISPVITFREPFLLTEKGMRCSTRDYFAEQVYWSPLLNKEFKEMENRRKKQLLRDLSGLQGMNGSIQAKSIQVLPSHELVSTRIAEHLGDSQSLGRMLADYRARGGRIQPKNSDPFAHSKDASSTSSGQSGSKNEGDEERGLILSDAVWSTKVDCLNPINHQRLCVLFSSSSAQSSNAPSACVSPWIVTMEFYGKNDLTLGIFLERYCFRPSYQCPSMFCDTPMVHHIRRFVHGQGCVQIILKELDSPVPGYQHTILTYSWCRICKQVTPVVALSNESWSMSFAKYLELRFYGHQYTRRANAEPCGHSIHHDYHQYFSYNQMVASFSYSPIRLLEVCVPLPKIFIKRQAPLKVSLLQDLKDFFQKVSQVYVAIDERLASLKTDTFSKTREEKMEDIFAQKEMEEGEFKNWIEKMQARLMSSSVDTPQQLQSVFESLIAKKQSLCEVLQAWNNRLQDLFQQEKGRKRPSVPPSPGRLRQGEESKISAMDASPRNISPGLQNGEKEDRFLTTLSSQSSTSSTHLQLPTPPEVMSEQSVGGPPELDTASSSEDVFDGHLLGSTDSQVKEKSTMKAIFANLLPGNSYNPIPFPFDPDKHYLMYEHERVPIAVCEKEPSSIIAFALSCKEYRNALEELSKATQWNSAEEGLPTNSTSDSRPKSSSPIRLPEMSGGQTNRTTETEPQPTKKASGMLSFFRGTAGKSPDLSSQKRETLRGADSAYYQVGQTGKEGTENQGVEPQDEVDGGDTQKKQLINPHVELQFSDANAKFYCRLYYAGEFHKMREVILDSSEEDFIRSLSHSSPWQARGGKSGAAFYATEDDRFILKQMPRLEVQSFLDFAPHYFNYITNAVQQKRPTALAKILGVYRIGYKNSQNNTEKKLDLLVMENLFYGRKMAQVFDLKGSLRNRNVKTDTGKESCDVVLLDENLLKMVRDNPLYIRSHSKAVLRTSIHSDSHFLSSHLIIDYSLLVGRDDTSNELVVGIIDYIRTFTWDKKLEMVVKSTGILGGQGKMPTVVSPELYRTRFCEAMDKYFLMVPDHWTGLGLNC
How it was run: (§1)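 VCaP cells treated 24 h at 0.1 or 1.0 µM; percent PIKfyve degradation determined by immunoblotting.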

[2] = molecular target: T1, von Hippel-Lindau disease tumor suppressor/1-phosphatidylinositol 3-phosphate 5-kinase (Homo sapiens); assay: PROTAC activity at VHL/PIKfyve in human VCaP cells assessed as induction of PIKfyve degradation at 1 uM incubated for 24 hrs by immunoblot analysis; format: cell-based; how it was run: as §1
VCaP [3] = assay: Antiproliferative activity against human VCaP cells assessed as inhibition of cell proliferation incubated for 24 hrs followed by culturing in compound-free medium for 2 weeks by crystal violet staining based analysis; format: functional
How it was run: (§2)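 VCaP cells exposed either 24 h then washed and chased 2 weeks in compound-free medium, or continuously for 2 weeks; long-term viability visualized by crystal violet staining; IC50 calculated for each condition.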

DU-145 [4] = assay: Induction of massive cytoplasmic vacuolization in human RFP-labeled DU-145 cells at 300 nM incubated for 4 hrs; format: functional, cell-based
VCaP [5] = assay: Antiproliferative activity against human VCaP cells assessed as inhibition of cell proliferation incubated for 2 weeks by crystal violet staining based analysis; format: functional; conditions: 336 h; how it was run: as §2
DU-145 [6] = assay: Induction of massive cytoplasmic vacuolization in human RFP-labeled DU-145 cells incubated for 24 hrs; format: functional, cell-based; conditions: dose 100-3000 nM
How it was run: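 RFP-labeled DU145 cells treated 24 h (300 nM shown); vacuole area per cell quantified from images.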

VCaP [7] = assay: Inhibition of autophagy in human VCaP cells assessed as increase in LC3A/B expression at 100 to 300 nM incubated for 4 hrs followed by culturing in compound-free medium for 72 hrs by immunoblot analysis; format: functional, cell-based; conditions: dose 100-300 nM
How it was run: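 VCaP cells treated 4 h, compounds removed, cultured 72 h in compound-free medium; whole cell lysates immunoblotted for PIKfyve, LC3A/B and GAPDH (RIPA lysis, 4–12% Bis-Tris gels, PVDF, ECL).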

VCaP [8] = assay: Antiproliferative activity against human VCaP cells assessed as inhibition of cell proliferation incubated for 4 hrs followed by culturing in compound-free medium for 2 weeks by crystal violet staining based analysis; format: functional
How it was run: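 VCaP cells treated 4 h, compound removed, then cultured 2 weeks in drug-free medium; long-term viability by crystal violet staining.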

[9] = molecular target: T1, von Hippel-Lindau disease tumor suppressor/1-phosphatidylinositol 3-phosphate 5-kinase (Homo sapiens); assay: PROTAC activity at VHL/PIKfyve in human VCaP cells assessed as induction of PIKfyve degradation at 100 to 300 nM incubated for 4 hrs followed by culturing in compound-free medium for 72 hrs by immunoblot analysis; format: cell-based; conditions: dose 100-300 nM

Activity [1] [%]	Activity [2] [%]	Structure (SMILES)	further results
0	51	Cc1cccc(/C=N/Nc2cc(N3CCOCC3)nc(OCCNC(=O)CCCCCCC(=O)N[C@H](C(=O)N3C[C@H](O)C[C@H]3C(=O)NCc3ccc(-c4scnc4C)cc3)C(C)(C)C)n2)c1	
90	75	Cc1cccc(/C=N/Nc2cc(N3CCOCC3)nc(OCCc3ccc(NC(=O)CCCCCC(=O)N[C@H](C(=O)N4C[C@H](O)C[C@H]4C(=O)NCc4ccc(-c5scnc5C)cc4)C(C)(C)C)cc3)n2)c1	
3	0	Cc1cccc(/C=N/Nc2cc(N3CCOCC3)nc(OCCNC(=O)CCCCCC(=O)N[C@H](C(=O)N3C[C@H](O)C[C@H]3C(=O)NCc3ccc(-c4scnc4C)cc3)C(C)(C)C)n2)c1	
84	92	Cc1cccc(/C=N/Nc2cc(N3CCOCC3)nc(OCCc3ccc(NC(=O)CCCCCCCC(=O)N[C@H](C(=O)N4C[C@H](O)C[C@H]4C(=O)NCc4ccc(-c5scnc5C)cc4)C(C)(C)C)cc3)n2)c1	
0	8	Cc1cccc(/C=N/Nc2cc(N3CCOCC3)nc(OCCc3ccc(NC(=O)CCC(=O)N[C@H](C(=O)N4C[C@H](O)C[C@H]4C(=O)NCc4ccc(-c5scnc5C)cc4)C(C)(C)C)cc3)n2)c1	
26	19	Cc1cccc(/C=N/Nc2cc(N3CCOCC3)nc(OCCc3ccc(NC(=O)CCCCCCC(=O)N[C@H](C(=O)N4C[C@H](O)C[C@H]4C(=O)NCc4ccc(-c5scnc5C)cc4)C(C)(C)C)cc3)n2)c1	
32	31	Cc1cccc(/C=N/Nc2cc(N3CCOCC3)nc(OCCNC(=O)CCCCCCCCC(=O)N[C@H](C(=O)N3C[C@H](O)C[C@H]3C(=O)NCc3ccc(-c4scnc4C)cc3)C(C)(C)C)n2)c1	
30	17	Cc1cccc(/C=N/Nc2cc(N3CCOCC3)nc(OCCNC(=O)CCCCCCCC(=O)N[C@H](C(=O)N3C[C@H](O)C[C@H]3C(=O)NCc3ccc(-c4scnc4C)cc3)C(C)(C)C)n2)c1	
72	32	Cc1cccc(/C=N/Nc2cc(N3CCOCC3)nc(OCCNC(=O)CCCCCCCCCC(=O)N[C@H](C(=O)N3C[C@H](O)C[C@H]3C(=O)NCc3ccc(-c4scnc4C)cc3)C(C)(C)C)n2)c1	
81	45	Cc1cccc(/C=N/Nc2cc(N3CCOCC3)nc(OCCc3ccc(NC(=O)CCCCCCCCC(=O)N[C@H](C(=O)N4C[C@H](O)C[C@H]4C(=O)NCc4ccc(-c5scnc5C)cc4)C(C)(C)C)cc3)n2)c1	
0	0	Cc1cccc(/C=N/Nc2cc(N3CCOCC3)nc(OCCc3ccc(NC(=O)CCCC(=O)N[C@H](C(=O)N4C[C@H](O)C[C@H]4C(=O)NCc4ccc(-c5scnc5C)cc4)C(C)(C)C)cc3)n2)c1	
		Cc1cccc(/C=N/Nc2cc(N3CCOCC3)nc(OCCc3ccccn3)n2)c1 [APILIMOD]	IC50 (VCaP [3]): 1190 nM; Activity (DU-145 [4]): Active; IC50 (VCaP [5]): 254 nM; Activity (DU-145 [6]): Dose-Dependent Effect; inhibition (VCaP [7]): inactive
48	3	Cc1cccc(/C=N/Nc2cc(N3CCOCC3)nc(OCCc3ccc(NC(=O)CCCCCCCCCCC(=O)N[C@H](C(=O)N4C[C@H](O)C[C@H]4C(=O)NCc4ccc(-c5scnc5C)cc4)C(C)(C)C)cc3)n2)c1	
0	10	Cc1cccc(/C=N/Nc2cc(N3CCOCC3)nc(OCCNC(=O)CCCCC(=O)N[C@H](C(=O)N3C[C@H](O)C[C@H]3C(=O)NCc3ccc(-c4scnc4C)cc3)C(C)(C)C)n2)c1	
0	0	Cc1cccc(/C=N/Nc2cc(N3CCOCC3)nc(OCCNC(=O)CCC(=O)N[C@H](C(=O)N3C[C@H](O)C[C@H]3C(=O)NCc3ccc(-c4scnc4C)cc3)C(C)(C)C)n2)c1	
0	0	Cc1cccc(/C=N/Nc2cc(N3CCOCC3)nc(OCCc3ccc(NC(=O)CC(=O)N[C@H](C(=O)N4C[C@H](O)C[C@H]4C(=O)NCc4ccc(-c5scnc5C)cc4)C(C)(C)C)cc3)n2)c1	
67	21	Cc1cccc(/C=N/Nc2cc(N3CCOCC3)nc(OCCNC(=O)CCCCCCCCCCC(=O)N[C@H](C(=O)N3C[C@H](O)C[C@H]3C(=O)NCc3ccc(-c4scnc4C)cc3)C(C)(C)C)n2)c1	
0	0	Cc1cccc(/C=N/Nc2cc(N3CCOCC3)nc(OCCNC(=O)CC(=O)N[C@H](C(=O)N3C[C@H](O)C[C@H]3C(=O)NCc3ccc(-c4scnc4C)cc3)C(C)(C)C)n2)c1	
0	0	Cc1cccc(/C=N/Nc2cc(N3CCOCC3)nc(OCCNC(=O)CCCC(=O)N[C@H](C(=O)N3C[C@H](O)C[C@H]3C(=O)NCc3ccc(-c4scnc4C)cc3)C(C)(C)C)n2)c1	
47	44	Cc1cccc(/C=N/Nc2cc(N3CCOCC3)nc(OCCc3ccc(NC(=O)CCCCC(=O)N[C@H](C(=O)N4C[C@H](O)C[C@H]4C(=O)N[C@@H](C)c4ccc(-c5scnc5C)cc4)C(C)(C)C)cc3)n2)c1	
64	41	Cc1cccc(/C=N/Nc2cc(N3CCOCC3)nc(OCCc3ccc(NC(=O)CCCCCCCCCC(=O)N[C@H](C(=O)N4C[C@H](O)C[C@H]4C(=O)NCc4ccc(-c5scnc5C)cc4)C(C)(C)C)cc3)n2)c1	
0	0	Cc1cccc(/C=N/Nc2cc(N3CCOCC3)nc(OCCc3ccc(NC(=O)CCCCC(=O)N[C@H](C(=O)N4C[C@@H](O)C[C@H]4C(=O)NCc4ccc(-c5scnc5C)cc4)C(C)(C)C)cc3)n2)c1	IC50 (VCaP [8]): > 3000 nM; Activity (DU-145 [4]): Active; Activity [9]: inactive; inhibition (VCaP [7]): inactive
